A short description of data set [1]: Clearance in Balb/c mouse at 5 mg/kg, iv by LC/MS/MS analysis. Type of data set: ADME, organism-based. The following applies: in vivo.
The target in data set [2] is T1, Signal peptide peptidase-like 2A (Mus musculus, UniProt Q9JJF9).
T1 sequence (Q9JJF9 whole entry): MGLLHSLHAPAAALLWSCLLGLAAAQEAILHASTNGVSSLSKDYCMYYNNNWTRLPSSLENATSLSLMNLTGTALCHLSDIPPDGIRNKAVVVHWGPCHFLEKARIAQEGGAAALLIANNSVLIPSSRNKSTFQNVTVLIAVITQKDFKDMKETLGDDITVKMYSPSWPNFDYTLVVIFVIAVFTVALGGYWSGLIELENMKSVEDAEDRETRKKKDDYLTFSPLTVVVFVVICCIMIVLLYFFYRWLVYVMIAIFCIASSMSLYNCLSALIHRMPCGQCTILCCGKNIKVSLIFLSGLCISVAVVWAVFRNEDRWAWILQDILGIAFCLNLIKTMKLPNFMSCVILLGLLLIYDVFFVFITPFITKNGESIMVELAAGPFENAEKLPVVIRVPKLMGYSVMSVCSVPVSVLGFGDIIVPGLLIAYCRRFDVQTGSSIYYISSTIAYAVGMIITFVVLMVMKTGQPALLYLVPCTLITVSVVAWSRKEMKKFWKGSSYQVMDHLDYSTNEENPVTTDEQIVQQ
As to the kind of experiment: Inhibition of mouse SPPL2a in A20 cells assessed as CD74/p8 accumulation by flow cytometry. It counts as cell-based. On the technique in general: In flow cytometry, cells or beads pass a laser one at a time.

Data set [3] addresses T2, Signal peptide peptidase-like 2A (Homo sapiens, UniProt Q8TCT8).
T2 sequence (Q8TCT8 whole entry): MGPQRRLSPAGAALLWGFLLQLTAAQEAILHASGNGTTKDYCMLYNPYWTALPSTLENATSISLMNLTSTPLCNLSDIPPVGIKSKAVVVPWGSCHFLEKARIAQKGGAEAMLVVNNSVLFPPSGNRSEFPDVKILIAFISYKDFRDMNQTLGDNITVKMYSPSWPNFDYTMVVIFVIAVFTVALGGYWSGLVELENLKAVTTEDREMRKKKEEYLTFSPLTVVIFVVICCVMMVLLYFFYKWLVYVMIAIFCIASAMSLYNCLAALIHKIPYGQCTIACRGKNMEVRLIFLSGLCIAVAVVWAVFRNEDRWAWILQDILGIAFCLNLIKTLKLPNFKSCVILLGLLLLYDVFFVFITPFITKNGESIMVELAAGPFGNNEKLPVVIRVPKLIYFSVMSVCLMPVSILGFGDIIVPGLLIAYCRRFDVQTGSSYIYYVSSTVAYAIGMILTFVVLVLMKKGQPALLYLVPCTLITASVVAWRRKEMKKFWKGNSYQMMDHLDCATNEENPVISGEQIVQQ
As to the kind of experiment: Inhibition of human SPPL2a expressed in human U2OS cells using EGFP-labeled TNFalpha (1 to 76 residues) NTF as substrate after 24 hrs by Hoechst staining based high content imaging analysis. It counts as cell-based. In short, it runs like this: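 Stable U-2 OS lines expressing human SPPL2a, SPPL2b or SPP constitutively (mouse SPPL2a line analogous, mouse TNFα(aa1-77)-NTF-EGFP-NLS) with doxycycline-inducible EGFP substrate. 3000 cells/well, 3−4 h, then 11-point inhibitor 100 μM to 1 nM, 0.9% DMSO, 5 μg/mL doxycycline, 24 h 37 °C. PFA fixed, Hoechst nuclei; nuclear minus cytoplasmic EGFP intensity; inhibition vs 0.5 μM reference and DMSO; IC50 by nonlinear regression.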

The subject of data set [4] is Mus musculus. As to the kind of experiment: Immunomodulatory activity in mouse assessed as reduction in transition T2 B cells in splenocyte at 3 to 30 mg/kg administered via oral gavage bid at 8 and 16 hrs dosing interval between first and second dose respectively for 11 days measured 16 hrs post last dose on day 12 by flow cytometry. It counts as functional, organism-based. In short, it runs like this: (§1)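 Mice gavaged with compound in 0.5% MC:0.5% Tween or PEG:D5W 3:1. Spleens dissociated in GentleMACS, filtered at 40 μm, ACK red-cell lysis, counted; 1 × 10^6 splenocytes stained 30 min on ice in HBSS/2% FBS/5 mM EDTA with antimouse panels for B-cell subsets (B220, CD21, CD23, IgM, IgD) or dendritic cells (PDCA1, CD11c, MHCII, lineage markers); analyzed on Fortessa flow cytometer.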

The test system of a further data set is Rattus norvegicus. As to the kind of experiment: Dose normalized Cmax in Wistar rat at 10 mg/kg, po bid measured up to 1 hr by LC/MS/MS analysis. Type of data set: ADME, organism-based, Wister. The following applies: in vivo.
In data set [5] the test system is Mus musculus. As to the kind of experiment: Dose normalized AUC in po dosed Balb/c mouse by LC/MS/MS analysis. It counts as ADME, organism-based. As to conditions: in vivo.
The target in data set [6] is T2, Signal peptide peptidase-like 2A. As to the kind of experiment: Inhibition of human SPPL2a expressed in HEK293 cells using GAL4-VP16 fusedTNFalpha (1 to 76)-NTF as substrate after 24 hrs by Bright-Glo luciferase reporter gene assay. Type of data set: cell-based. In short, it runs like this: (§2)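 HEK293 cells transiently transfected with human SPPL2a, VP16-TNFα(aa1-76)-NTF substrate and Gal4-luciferase reporter (SPPL2a), or human Notch1-VP16-Gal4 plus Gal4-luciferase reporter relying on endogenous γ-secretase.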

The nature of data set [7]: Oral bioavailability in Balb/c mouse by LC/MS/MS analysis. Type of data set: ADME, organism-based. As to conditions: in vivo.
Data set [8] is described as follows: Inhibition of human gamma-secretase expressed in HEK293 cells using Notch1-VP16-Gal4 as substrate after 24 hrs by Bright-Glo luciferase reporter gene assay. Type of data set: cell-based. The following applies: HEK293, 24 h. The method, boiled down:
as §2

Data set [9] concerns Mus musculus. As to the kind of experiment: Immunomodulatory activity in mouse assessed as reduction in transition T1 B cells in splenocyte at 3 to 30 mg/kg administered via oral gavage bid at 8 and 16 hrs dosing interval between first and second dose respectively for 11 days measured 16 hrs post last dose on day 12 by flow cytometry. Type of data set: functional, organism-based. The method, boiled down: as §1

The test system of the next data set is Plasma. As to the kind of experiment: Cmin in mouse plasma at 3 mg/kg, po bid administered at 8 and 16 hrs dosing interval between first and second dose respectively for 11 days measured predose on day 12 by LC/MS/MS analysis. As to conditions: in vivo, read-out: Cmin. It counts as ADME, organism-based. The method, boiled down:
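Mice gavaged bid in 0.5% MC:0.5% Tween or PEG:D5W 3:1; trough sample taken before the morning dose; 50 μL retro-orbital blood into LiHep tubes, kept on ice, plasma separated at 2823g for 5 min, stored at −20 °C until analysis.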

The subject of a further data set is Salmonella typhimurium. As to the kind of experiment: Genotoxicity in Salmonella typhimurium by Ames test. It counts as toxicity. The following applies: salmonella enterica subsp. enterica serovar typhimurium.
Data set [10] is described as follows: Selectivity ratio of IC50 for human gamma-secretase expressed in HEK293 cells to IC50 for human SPPL2a expressed in HEK293 cells. In short, it runs like this: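 HEK293 transiently transfected: SPPL2a arm with human SPPL2a, VP16-TNFα(aa1-76)-NTF and Gal4-luciferase; γ-secretase arm with human Notch1-VP16-Gal4 plus reporter (endogenous γ-secretase). Compound added 3 h after plating, 10 μM–0.3 nM final, triplicate, 24 h at 37 °C; luminescence read. IC50 from concentration vs normalised luminescence; ratio of the two IC50s.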

Data set [11] is described as follows: Stability in human liver microsomes at […] preincubated for 3 mins followed by NADPH addition measured after 1 hr in presence of GSH and [13C2-15N-glycine]-GSH by HPLC/MS method. It counts as ADME, microsome. The following applies: read-out: Stability.

SMILES strings stand for the structures. Active and inactive are the calls of the source. The rule behind the calls is not given here.

Usually clearance stands for the rate of elimination divided by the concentration. A word on the IC50: it is the point on the concentration scale where inhibition reaches its midpoint. One may read the bioavailability as dose-corrected exposure relative to a reference, in per cent. A low value points to little systemic uptake.

Consider `Cc1ncc(F)cc1NC(=O)C[C@H](C(=O)N[C@@H]1C(=O)N2CC3(CC3)CN2C(=O)c2ccccc21)C1CC1`, for which, in [1], the clearance turned out to be 5 mL/min/kg. Besides, the half-inhibitory concentration (IC50) in data set [2] was determined as 137 nM; in data set [3], 160 nM; in data set [6] it was 77 nM; in data set [8], 6100 nM. Also, the outcome in the data set on Mus musculus [4] and in the data set with Mus musculus [9] was Active. The Cmax/dose in the data set on Rattus norvegicus amounted to 805 nM. This compound also had an AUC/dose in the data set with Mus musculus [5] of 6071 nM·h. The bioavailability in data set [7] amounted to 94%. The concentration in the data set on Plasma came to 16 nM. Moreover, the Activity entry in the data set on Salmonella typhimurium is on record as “Non-Toxic”.
On to `Cc1ccccc1NC(=O)C[C@@H](C)C(=O)N[C@@H]1C(=O)N2CCCN2Cc2ccccc21`, for which the clearance in data set [1] worked out at 46 mL/min/kg. In addition, the IC50 in data set [2] was 370 nM; in [6] it was 35 nM; in data set [8], 1860 nM. Moreover, the “Ratio IC50” value in [10] worked out at 52. The AUC/dose in the data set with Mus musculus [5] amounted to 908 nM·h. Moreover, the remaining at 1 h in data set [11] is 70.8%. Besides, the bioavailability in [7] was found to be 100%.
